Reference: ChEMBL document CHEMBL1123211, “Correspondence analysis applied to steroid receptor binding” (J Med Chem, 1986)

Biological target: T1, Glucocorticoid receptor (Homo sapiens) (UniProt P04150)
T1 sequence (whole entry): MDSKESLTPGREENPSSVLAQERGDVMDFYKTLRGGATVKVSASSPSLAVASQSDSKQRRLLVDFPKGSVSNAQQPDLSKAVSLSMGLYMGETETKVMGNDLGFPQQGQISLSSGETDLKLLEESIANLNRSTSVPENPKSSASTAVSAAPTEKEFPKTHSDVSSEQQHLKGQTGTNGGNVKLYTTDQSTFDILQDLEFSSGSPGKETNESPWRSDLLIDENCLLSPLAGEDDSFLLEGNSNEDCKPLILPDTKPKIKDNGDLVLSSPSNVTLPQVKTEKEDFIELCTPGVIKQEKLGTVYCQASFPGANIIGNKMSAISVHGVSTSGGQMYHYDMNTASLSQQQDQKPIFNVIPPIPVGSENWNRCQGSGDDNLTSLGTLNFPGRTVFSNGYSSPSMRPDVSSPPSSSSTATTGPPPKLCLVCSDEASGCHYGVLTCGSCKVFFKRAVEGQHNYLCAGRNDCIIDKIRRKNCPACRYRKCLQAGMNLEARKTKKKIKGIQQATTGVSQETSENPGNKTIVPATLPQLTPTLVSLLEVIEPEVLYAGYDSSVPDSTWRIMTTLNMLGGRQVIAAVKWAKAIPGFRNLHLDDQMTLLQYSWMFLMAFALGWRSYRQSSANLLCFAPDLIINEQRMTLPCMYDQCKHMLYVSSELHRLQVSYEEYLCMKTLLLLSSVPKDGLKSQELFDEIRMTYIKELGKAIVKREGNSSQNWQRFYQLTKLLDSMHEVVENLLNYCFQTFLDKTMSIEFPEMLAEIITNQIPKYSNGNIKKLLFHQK
Assay: Relative binding affinity against glucocorticoid receptor
In short: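 Competitive binding: each steroid incubated with receptor-containing cytosol and a radiolabelled marker selective for the receptor. Bound radioactivity separated by dextran-coated charcoal adsorption. The unlabelled radioligand standard curve used 9-10 concentrations; test steroids used 5-6. RBA = 100 × (radioligand conc for 50% displacement ÷ steroid conc for 50% displacement), with reference hormone set to 100. Mean of ≥3 experiments.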

Compared with `CC1CC2=C3C=CC4(C)C(CC[C@]4(C)O)C3CCC2=CC1=O` (stereo partly specified), `C[C@]1(O)CC[C@H]2[C@@H]3CCC4=CC(=O)CCC4=C3C=C[C@@]21C` (stereo in doubt; 39) is higher in Relative binding affinity: 1.5 for the first, 26 for the second.

Compared with `CC(=O)[C@@]1(C)CCC2C3CCC4=CC(=O)CCC4C3CCC21C` (stereo partly specified), `C[C@]1(O)CC[C@H]2[C@@H]3CCC4=CC(=O)CC[C@@H]4[C@H]3CC[C@@]21C` is higher in Relative binding affinity: 0.7 for the first, 1.5 for the second.

Going from `CC12CCC3=C4CCC(=O)C=C4CCC3C1CC[C@@]21CCS(=O)O1` (stereo partly specified) to `CC12CCC3=C4CCC(=O)C=C4CCC3C1CC[C@@]21CCC(=O)O1` (stereo partly specified), the Relative binding affinity falls from 23 to 17.

Going from `C[C@]12CCC3=C4CCC(=O)C=C4CC[C@H]3[C@@H]1CC[C@@H]2O` to `CC(=O)[C@H]1CCC2C3CCC4=CC(=O)CCC4=C3CCC21C` (stereo partly specified), the Relative binding affinity rises from 1.6 to 5.1.

Compared with `C#C[C@]1(O)CC[C@H]2[C@@H]3CCC4=CC(=O)CCC4=C3C=C[C@@]21CC`, `C#C[C@]1(O)CCC2C3CCC4=CC(=O)CCC4=C3C=CC21CCC` (stereo partly specified) is lower in Relative binding affinity: 77 for the first, 6.4 for the second.

Going from `CC12CCC3=C4CCC(=O)C=C4CCC3C1CC[C@]2(C)O` (stereo partly specified) to `C#C[C@]1(O)CCC2C3CCC4=CC(=O)CCC4=C3CCC21C` (stereo partly specified), the Relative binding affinity falls from 6 to 5.7.

Going from `C[C@@H]1CC2=CC(=O)CC[C@@H]2[C@H]2CC[C@@]3(C)[C@@H](CC[C@]3(C)O)[C@@H]21` to `C[C@@H]1CC2=CC(=O)CCC2=C2CCC3(C)C(CC[C@]3(C)O)C21` (stereo partly specified), the Relative binding affinity rises from 1.4 to 6.1.

First: C#C[C@]1(O)CCC2C3CCC4=CC(=O)CCC4C3CCC21CCC (stereo partly specified)
Second: C#C[C@]1(O)CCC2C3CCC4=CC(=O)CCC4C3CCC21CC (stereo partly specified)
The Relative binding affinity of the first is lower: 9.8 for the first, 14 for the second.

Going from `CCC12C=CC3=C4CCC(=O)C=C4CCC3C1CC[C@]2(C)O` (stereo partly specified) to `C[C@]1(O)CC[C@H]2[C@@H]3CCC4=CC(=O)CCC4=C3C=C[C@@]21C` (stereo in doubt; 12), the Relative binding affinity falls from 155 to 26.

Going from `CC12CCC3C4CCC(=O)C=C4CCC3C1CC[C@@]21CCS(=O)O1` (stereo partly specified) to `CC12CCC3C4CCC(=O)C=C4CCC3C1CC[C@@]21CCC(=O)O1` (stereo partly specified), the Relative binding affinity falls from 0.4 to 0.1.

Going from `C#C[C@]1(O)CC[C@H]2[C@@H]3CCC4=CC(=O)CCC4=C3C=C[C@@]21C` to `CC(=O)[C@@]1(C)CCC2C3CCC4=CC(=O)CCC4=C3C=CC21C` (stereo partly specified), the Relative binding affinity falls from 11 to 2.4.

Going from `CCC12CCC3=C4CCC(=O)C=C4CCC3C1CC[C@@H]2O` (stereo partly specified) to `CCCC12CCC3=C4CCC(=O)C=C4CCC3C1CC[C@@H]2O` (stereo partly specified), the Relative binding affinity falls from 5.1 to 1.9.

Compared with `CC(=O)[C@H]1CCC2C3CCC4=CC(=O)CCC4=C3C=CC21C` (stereo partly specified), `CC12C=CC3=C4CCC(=O)C=C4CCC3C1CCC2=O` (stereo unspecified) is lower in Relative binding affinity: 1.5 for the first, under 0.1 for the second.

`CCC12CCC3C4CCC(=O)C=C4CCC3C1CC[C@@H]2O` (stereo partly specified) and `CCCC12CCC3C4CCC(=O)C=C4CCC3C1CC[C@@H]2O` (stereo partly specified) are the same in Relative binding affinity: 2.1 for the first, 2.1 for the second.

First: C#C[C@]1(O)CCC2C3CCC4=CC(=O)CCC4=C3CCC21CC (stereo partly specified)
Second: C#C[C@]1(O)CCC2C3CCC4=CC(=O)CCC4=C3CCC21CCC (stereo partly specified)
The Relative binding affinity of the first is higher: 17 for the first, 5.5 for the second.

Going from `CC12C=CC3=C4CCC(=O)C=C4CCC3C1CCC2` (stereo unspecified) to `CCC12C=CC3=C4CCC(=O)C=C4CCC3C1CC[C@@H]2O` (stereo partly specified), the Relative binding affinity rises from 0.5 to 20.

Going from `CC12C=CC3=C4CC(=O)CC=C4CCC3C1CC[C@]2(C)O` (stereo partly specified) to `CC12C=CC3=C4CCCC=C4CCC3C1CC[C@]2(C)O` (stereo partly specified), the Relative binding affinity falls from 68 to 0.3.

Going from `CC(=O)[C@@]1(C)CCC2C3CCC4=CC(=O)CCC4=C3CCC21C` (stereo partly specified) to `CC12C=CC3=C4CCC(=O)C=C4CCC3C1CC[C@@]21CCC(=O)O1` (stereo partly specified), the Relative binding affinity rises from 4.5 to 62.

First: CC12C=CC3=C4CCC(=O)C=C4CCC3C1CC[C@@]21CCS(=O)O1 (stereo partly specified)
Second: CCCC12C=CC3=C4CCC(=O)C=C4CCC3C1CC[C@@H]2O (stereo partly specified)
The Relative binding affinity of the first is higher: 35 for the first, 6 for the second.

Compared with `CCC12C=CC3=C4CCC(=O)C=C4C[C@@H](C)C3C1CC[C@]2(C)O` (stereo partly specified), `C[C@@H]1CC2=CC(=O)CCC2=C2C=CC3(C)C(CC[C@]3(C)O)C21` (stereo partly specified) is lower in Relative binding affinity: 145 for the first, 22 for the second.

Compared with `CC1=C2CCC3C(=C2CCC1=O)C=CC1(C)C3CC[C@]1(C)O` (stereo partly specified), `CC1(C)CC2=C3C=CC4(C)C(CC[C@]4(C)O)C3CCC2=CC1=O` (stereo partly specified) is lower in Relative binding affinity: 0.5 for the first, 0.4 for the second.

Going from `CC1(C)CC2C(=C3CCC(=O)C=C31)C=CC1(C)C2CC[C@]1(C)O` (stereo partly specified) to `CC12C=CC3=CCCCC3C1CC[C@]2(C)O` (stereo partly specified), the Relative binding affinity rises from 1.2 to 38.

Compared with `C[C@]12CC[C@H]3[C@@H](CCC4=CC(=O)CC[C@@H]43)[C@@H]1CC[C@@H]2O`, `CC(=O)[C@H]1CC[C@H]2[C@@H]3CCC4=CC(=O)CC[C@@H]4[C@H]3CC[C@]12C` is higher in Relative binding affinity: 0.5 for the first, 0.6 for the second.
